# Laboratory results: ChEMBL document CHEMBL3593194, “BN/CC isosterism in borazaronaphthalenes towards phosphodiesterase 10A (PDE10A) inhibitors” (Bioorg Med Chem, 2015)
# Key:
# [1] = target: T1, cAMP and cAMP-inhibited cGMP 3',5'-cyclic phosphodiesterase 10A (Homo sapiens, UniProt Q9Y233); test: Inhibition of PDE10A (unknown origin) at 10 uM
# Outline: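 Potency against PDE10A is given as the concentration giving 50% inhibition (IC50, nM). Where no IC50 was obtained, the value is percent inhibition at 10 μM.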
# [2] = Intrinsic clearance in rat liver microsomes; type: ADME; conditions: read-out: CLH (converted)
# [3] = target: T1, cAMP and cAMP-inhibited cGMP 3',5'-cyclic phosphodiesterase 10A; test: Inhibition of PDE10A (unknown origin)
# [4] = target: T1, cAMP and cAMP-inhibited cGMP 3',5'-cyclic phosphodiesterase 10A; test: Inhibition of PDE10A (unknown origin) at 2 uM
# T1 sequence (Q9Y233 whole entry): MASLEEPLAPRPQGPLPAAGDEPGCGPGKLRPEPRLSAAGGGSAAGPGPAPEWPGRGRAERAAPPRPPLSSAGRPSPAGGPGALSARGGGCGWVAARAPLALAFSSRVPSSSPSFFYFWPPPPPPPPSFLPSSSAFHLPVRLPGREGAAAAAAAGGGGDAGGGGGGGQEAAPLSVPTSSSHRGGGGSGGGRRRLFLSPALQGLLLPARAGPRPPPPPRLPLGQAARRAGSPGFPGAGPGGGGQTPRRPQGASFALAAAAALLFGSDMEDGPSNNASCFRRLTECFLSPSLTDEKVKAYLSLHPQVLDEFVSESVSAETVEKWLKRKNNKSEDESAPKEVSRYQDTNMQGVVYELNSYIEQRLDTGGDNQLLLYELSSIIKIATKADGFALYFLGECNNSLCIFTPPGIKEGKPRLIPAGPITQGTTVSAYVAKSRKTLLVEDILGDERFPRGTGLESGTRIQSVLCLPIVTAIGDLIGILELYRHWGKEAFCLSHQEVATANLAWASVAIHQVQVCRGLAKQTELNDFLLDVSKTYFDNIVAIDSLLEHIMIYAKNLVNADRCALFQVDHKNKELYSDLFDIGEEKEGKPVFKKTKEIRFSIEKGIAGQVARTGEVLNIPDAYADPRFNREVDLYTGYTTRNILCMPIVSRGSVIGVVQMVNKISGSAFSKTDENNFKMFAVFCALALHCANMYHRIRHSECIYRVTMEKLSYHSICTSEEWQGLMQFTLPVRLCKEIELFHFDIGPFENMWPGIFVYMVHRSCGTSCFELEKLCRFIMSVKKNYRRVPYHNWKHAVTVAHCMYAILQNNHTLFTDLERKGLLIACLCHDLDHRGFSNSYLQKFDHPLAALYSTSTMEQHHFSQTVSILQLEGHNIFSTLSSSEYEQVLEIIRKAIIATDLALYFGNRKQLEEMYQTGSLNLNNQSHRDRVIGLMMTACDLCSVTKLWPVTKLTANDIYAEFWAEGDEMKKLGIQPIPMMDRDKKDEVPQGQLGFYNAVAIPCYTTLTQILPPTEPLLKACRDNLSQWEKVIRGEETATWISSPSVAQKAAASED
structure (smiles),measurement,setting,value
Cn1cc(-c2ccncc2)c(-c2ccc(OCc3ccc4ccccc4c3)cc2)n1,inhibition,[1],25%
same,CLint scaled,[2],83.3 mL/min/kg
CN(C(=O)c1ccncc1)c1ccc(OCB2C=Cc3ccccc3N2)cc1,inhibition,[1],11%
same,CLint scaled,[2],115 mL/min/kg
CN(C(=O)c1cc(-c2ccccc2)n[nH]1)c1ccc(OCc2ccc3ccccc3n2)cc1,CLint scaled,[2],21.7 mL/min/kg
CN(C(=O)c1ccc2ncsc2c1)c1ccc(OCc2ccc3ccccc3c2)cc1,inhibition,[1],5%
same,CLint scaled,[2],48.3 mL/min/kg
Cn1cc(-c2ccncc2)c(-c2ccc(OCc3ccc4ccccc4n3)cc2)n1 [MARDEPODECT],CLint scaled,[2],31.7 mL/min/kg
CN(C(=O)c1csc(-c2cccnc2)n1)c1ccc(OCc2ccc3ccccc3n2)cc1,CLint scaled,[2],> 283 mL/min/kg
same,IC50,[3],0.17 µM
CN(C(=O)c1ccc2ncsc2c1)c1ccc(OCc2ccc3ccccc3n2)cc1,CLint scaled,[2],31.7 mL/min/kg
CN(C(=O)c1cc(-c2ccccc2)n[nH]1)c1ccc(OCB2C=Cc3ccccc3N2)cc1,CLint scaled,[2],5.67 mL/min/kg
same,IC50,[3],1.8 µM
CN(C(=O)c1csc(-c2cccnc2)n1)c1ccc(OCc2ccc3ccccc3c2)cc1,inhibition,[1],2%
same,CLint scaled,[2],> 283 mL/min/kg
CN(C(=O)c1cc(-c2ccccn2)[nH]n1)c1ccc(OCB2C=Cc3ccccc3N2)cc1,CLint scaled,[2],25 mL/min/kg
same,IC50,[3],0.064 µM
CN(C(=O)c1cc(-c2ccccc2)n[nH]1)c1ccc(OCc2ccc3ccccc3c2)cc1,inhibition,[1],3%
same,CLint scaled,[2],6.83 mL/min/kg
CN(C(=O)c1cc(-c2ccccn2)n[nH]1)c1ccc(OCc2ccc3ccccc3n2)cc1,CLint scaled,[2],35 mL/min/kg
CN(C(=O)c1csc(-c2cccnc2)n1)c1ccc(OCB2C=Cc3ccccc3N2)cc1,CLint scaled,[2],> 283 mL/min/kg
same,IC50,[3],0.33 µM
CN(C(=O)c1ccncc1)c1ccc(OCc2ccc3ccccc3n2)cc1,CLint scaled,[2],15 mL/min/kg
CN(C(=O)c1ccc2ncsc2c1)c1ccc(OCB2C=Cc3ccccc3N2)cc1,inhibition,[1],45%
same,CLint scaled,[2],73.3 mL/min/kg
Cn1cc(-c2ccncc2)c(-c2ccc(OCB3C=Cc4ccccc4N3)cc2)n1,inhibition,[1],48%
same,CLint scaled,[2],41.7 mL/min/kg
CN(C(=O)c1cc(-c2ccccn2)[nH]n1)c1ccc(OCc2ccc3ccccc3c2)cc1,inhibition,[1],4%
same,CLint scaled,[2],30 mL/min/kg
CN(C(=O)c1ccncc1)c1ccc(OCc2ccc3ccccc3c2)cc1,inhibition,[4],2%
same,CLint scaled,[2],75 mL/min/kg
